The values that follow come from ChEMBL document CHEMBL1125112, “Antitumor imidazotetrazines. 20. Preparation of the 8-acid derivative of mitozolomide and its utility in the preparation of active antitumor agents” (1990).

By T/C is commonly meant the result in the treated group divided by that in the control group, in per cent.

A value given as a limit tells only on which side of the number the result lay.

The test system of experiment [1] is L1210. The experiment is described as follows: In vivo antitumor activity against the L1210 leukemia cell line in mouse species B6D2F1 after intraperitoneal administration (inoculum cells-10E5,ip) at the dose of 100 mg/kg on 7th day. In kind it is functional.
Experiment [2] has as its system L1210. The experiment is described as follows: In vivo antitumor activity against the L1210 leukemia cell line in mouse species B6D2F1 after intraperitoneal administration (inoculum cells-10E5,ip) at the dose of 100 mg/kg. In kind it is functional.
Experiment [3] deals with L1210. Put plainly: In vivo antitumor activity against the L1210 leukemia cell line in mouse species B6D2F1 after intraperitoneal administration (inoculum cells-10E5,ip) at the dose of 50 mg/kg. In kind it is functional.
In experiment [4] the test system is L1210. The experiment is described as follows: In vivo antitumor activity against the L1210 leukemia cell line in mouse species B6D2F1 after intraperitoneal administration (inoculum cells-10E5,ip) at the dose of 50 mg/kg on 7th day. In kind it is functional.
Experiment [5] deals with L1210. The experiment is described as follows: In vivo antitumor activity against the L1210 leukemia cell line in mouse species B6D2F1 after intraperitoneal administration (inoculum cells-10E5,ip) at the dose of 200 mg/kg. In kind it is functional.
Experiment [6] deals with TLX-5. Put plainly: (§1) In vivo antitumor activity against the TLX5 lymphoma cell line in mouse species CBA/CA after intraperitoneal administration (inoculum cells-2x10E5,sc) at the dose of 40 mg/kg on 5th day. In kind it is functional.
The subject of experiment [7] is TLX-5. The experiment is described as follows: In vivo antitumor activity against the TLX5 lymphoma cell line in mouse species CBA/CA after intraperitoneal administration (inoculum cells-2x10E5,sc) at the dose of 80 mg/kg. In kind it is functional. Put shortly:
(§2)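 CBA/CA mice were inoculated with 2 × 10^5 TLX5 lymphoma cells. Drug given intraperitoneally in 10% Me2SO in arachis oil, 5 mice per dose, and the experiment lasted 60 days. Survivors at 60 days were recorded. T/C % = mean death day of treated animals / mean death day of control animals.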

Experiment [8] relates to TLX-5. Put plainly: In vivo antitumor activity against the TLX5 lymphoma cell line in mouse species CBA/CA after intraperitoneal administration (inoculum cells-2x10E5,sc) at the dose of 20 mg/kg on 5th day. In kind it is functional.
Experiment [9] concerns TLX-5. Put plainly: (§3) In vivo antitumor activity against the TLX5 lymphoma cell line in mouse species CBA/CA after intraperitoneal administration (inoculum cells-2x10E5,sc) at the dose of 40 mg/kg. It is filed as functional. Summed up: as §2
For experiment [10], the system named is TLX-5. Put plainly: In vivo antitumor activity against the TLX5 lymphoma cell line in mouse species CBA/CA after intraperitoneal administration (inoculum cells-2x10E5,sc) at the dose of 20 mg/kg. In kind it is functional. Put shortly:
as §2

Experiment [11] relates to TLX-5. The experiment is described as follows: In vivo antitumor activity against the TLX5 lymphoma cell line in mouse species CBA/CA after intraperitoneal administration (inoculum cells-2x10E5,sc) at the dose of 10 mg/kg on 5th day. In kind it is functional.
The subject of experiment [12] is TLX-5. The experiment is described as follows: In vivo antitumor activity against the TLX5 lymphoma cell line in mouse species CBA/CA after intraperitoneal administration (inoculum cells-2x10E5,sc) at the dose of 10 mg/kg. It is filed as functional.
In experiment [13] the test system is L1210. The experiment is described as follows: In vivo antitumor activity against the L1210 leukemia cell line in mouse species B6D2F1 after intraperitoneal administration (inoculum cells-10E5,ip) at the dose of 200 mg/kg on 7th day. In kind it is functional.
The subject of experiment [14] is TLX-5. The experiment is described as follows: (§4) In vivo antitumor activity against the TLX5 lymphoma cell line in mouse species CBA/CA after intraperitoneal administration (inoculum cells-2x10E5,sc) at the dose of 160 mg/kg. It is filed as functional. Put shortly: as §2
In experiment [15] the test system is TLX-5. Put plainly: In vivo antitumor activity against the TLX5 lymphoma cell line in mouse species CBA/CA after intraperitoneal administration (inoculum cells-2x10E5,sc) at the dose of 80 mg/kg on 5th day. In kind it is functional.
Experiment [16] deals with TLX-5. Put plainly: (§5) In vivo antitumor activity against the TLX5 lymphoma cell line in mouse species CBA/CA after intraperitoneal administration (inoculum cells-2x10E5,sc) at the dose of 160 mg/kg on 5th day. In kind it is functional.
The subject of experiment [17] is TLX-5. The experiment is described as follows: In vivo antitumor activity against the TLX5 lymphoma cell line in mouse species CBA/CA after intraperitoneal administration (inoculum cells-2x10E5,ip) at the dose of 160 mg/kg on 5th day. It is filed as functional.
Experiment [18] has as its system TLX-5. Put plainly: In vivo antitumor activity against the TLX5 lymphoma cell line in mouse species CBA/CA after intraperitoneal administration (inoculum cells-2x10E5,sc) at the dose of 160 mg/kg.
In experiment [19] the test system is TLX-5. Put plainly: In vivo antitumor activity against the TLX5 lymphoma cell line in mouse species CBA/CA after intraperitoneal administration (inoculum cells-2x10E5,ip) at the dose of 80 mg/kg on 5th day. In kind it is functional.
For experiment [20], the system named is TLX-5. Put plainly: In vivo antitumor activity against the TLX5 lymphoma cell line in mouse species CBA/CA after intraperitoneal administration (inoculum cells-2x10E5,ip) at the dose of 320 mg/kg on 5th day. It is filed as functional.
Experiment [21] concerns TLX-5. Put plainly: In vivo antitumor activity against the TLX5 lymphoma cell line in mouse species CBA/CA after intraperitoneal administration (inoculum cells-2x10E5,ip) at the dose of 80 mg/kg. It is filed as functional. Summed up: as §2
The subject of experiment [22] is L1210. The experiment is described as follows: In vivo antitumor activity against the L1210 leukemia cell line in mouse species B6D2F1 after peroral administration (inoculum cells-10E5,ip) at the dose of 320 mg/kg. It is filed as functional. The settings on record: route oral.
Experiment [23] has as its system TLX-5. The experiment is described as §4. In kind it is functional. Summed up:
(§6)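 CBA/CA mice were implanted sc with 2 × 10^5 TLX5 lymphoma cells. Compound was given ip on day 3 in 10% Me2SO in arachis oil, over 60 days, in groups of 5. T/C% = mean death day of treated/mean death day of controls. Survivors to day 60 were counted.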
The source holds these as a separate data set.

In experiment [24] the test system is L1210. Put plainly: In vivo antitumor activity against the L1210 leukemia cell line in mouse species B6D2F1 after peroral administration (inoculum cells-10E5,ip) at the dose of 80 mg/kg. It is filed as functional. To be noted: route oral.
Experiment [25] relates to L1210. Put plainly: In vivo antitumor activity against the L1210 leukemia cell line in mouse species B6D2F1 after peroral administration (inoculum cells-10E5,ip)at the dose of 320 mg/kg on 7th day. It is filed as functional. The settings on record: route oral. Summed up:
(§7)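 B6D2F1 mice were inoculated with 10^5 L1210 leukemia cells, ip or iv as the line states. Compound was given orally as a suspension in 1% (carboxymethyl)cellulose in water, dosed on day 1 or 3, over 28–39 days. T/C% = mean death day of treated/mean death day of controls. Survivors to the end were counted in groups of 7–8.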

In experiment [26] the test system is L1210. Put plainly: In vivo antitumor activity against the L1210 leukemia cell line in mouse species B6D2F1 after peroral administration (inoculum cells-10E5,ip at the dose of 160 mg/kg. It is filed as functional. The settings on record: route oral.
For experiment [27], the system named is TLX-5. The experiment is described as follows: In vivo antitumor activity against the TLX5 lymphoma cell line in mouse species CBA/CA after intraperitoneal administration (inoculum cells-2x10E5,sc) at the dose of 320 mg/kg on 5th day. In kind it is functional.
Experiment [28] has as its system L1210. The experiment is described as follows: In vivo antitumor activity against the L1210 leukemia cell line in mouse species B6D2F1 after peroral administration (inoculum cells-10E5,ip) at the dose of 80 mg/kg on 8th day. In kind it is functional. To be noted: route oral. Put shortly:
as §7

In experiment [29] the test system is L1210. The experiment is described as follows: In vivo antitumor activity against the L1210 leukemia cell line in mouse species B6D2F1 after peroral administration (inoculum cells-10E5,ip) at the dose of 160 mg/kg on 8th day. In kind it is functional. To be noted: route oral. Summed up:
as §7

Experiment [30] concerns TLX-5. The experiment is described as follows: In vivo antitumor activity against the TLX5 lymphoma cell line in mouse species CBA/CA after intraperitoneal administration (inoculum cells-2x10E5,sc) at the dose of 320 mg/kg. It is filed as functional. Put shortly:
as §2

The test system of experiment [31] is L1210. The experiment is described as follows: In vivo antitumor activity against the L1210 leukemia cell line in mouse species B6D2F1 after peroral administration (inoculum cells-10E5,ip) at the dose of 40 mg/kg on 8th day. It is filed as functional. The settings on record: route oral. Put shortly: as §7
Experiment [32] deals with L1210. The experiment is described as follows: In vivo antitumor activity against the L1210 leukemia cell line in mouse species B6D2F1 after peroral administration (inoculum cells-10E5,ip) at the dose of 40 mg/kg. To be noted: route oral. In kind it is functional.
Experiment [33] concerns TLX-5. Described as §5. It is filed as functional. Put shortly: as §2
The source holds these as a separate data set.

Experiment [34] has as its system L1210. Put plainly: In vivo antitumor activity against the L1210 leukemia cell line in mouse species B6D2F1 after peroral administration (inoculum cells-10E5,iv) at the dose of 200 mg/kg. In kind it is functional. To be noted: route oral.
The subject of experiment [35] is L1210. The experiment is described as follows: In vivo antitumor activity against the L1210 leukemia cell line in mouse species B6D2F1 after peroral administration (inoculum cells-10E5,iv) at the dose of 50 mg/kg. In kind it is functional. The settings on record: route oral.
The subject of experiment [36] is TLX-5. The description is as §1. In kind it is functional. Put shortly: as §2
This is another data set of the same source.

The test system of experiment [37] is L1210. The experiment is described as follows: In vivo antitumor activity against the L1210 leukemia cell line in mouse species B6D2F1 after peroral administration (inoculum cells-10E5,iv) at the dose of 100 mg/kg on 7th day. In kind it is functional. The settings on record: route oral. Put shortly: as §7
In experiment [38] the test system is L1210. The experiment is described as follows: In vivo antitumor activity against the L1210 leukemia cell line in mouse species B6D2F1 after peroral administration (inoculum cells-10E5,iv) at the dose of 50 mg/kg on 7th day. In kind it is functional. To be noted: route oral. Summed up:
as §7

For experiment [39], the system named is TLX-5. Described as §3. In kind it is functional. Summed up:
as §6
This is another data set of the same source.

Experiment [40] deals with L1210. Put plainly: In vivo antitumor activity against the L1210 leukemia cell line in mouse species B6D2F1 after peroral administration (inoculum cells-10E5,iv) at the dose of 100 mg/kg. In kind it is functional. To be noted: route oral.
The test system of experiment [41] is L1210. Put plainly: In vivo antitumor activity against the L1210 leukemia cell line in mouse species B6D2F1 after peroral administration (inoculum cells-10E5,iv) at the dose of 200 mg/kg on 7th day. In kind it is functional. The settings on record: route oral. Put shortly: as §7

Consider `CCOC(=O)c1ncn2c(=O)n(CCCl)nnc12`, for which the Survivors in experiment [1], in experiment [4], in experiment [6], in experiment [8], in [11] and in [13] was 0 each time. Further, the Survivors in experiment [15] and in experiment [16] was 0 in each case. The T/C in experiment [2] is on record as 120%; in experiment [3] it was 113%; in experiment [5], 137%; in experiment [7], 91%; in experiment [9], 104%; in experiment [10], 98%. The T/C was found to be 89% in [12] and 113% in experiment [14].
As for `O=C(NNc1ccccc1)c1ncn2c(=O)n(CCCl)nnc12`, the Survivors in [17], in experiment [19] and in experiment [20] was 0 in each case. The figures for the T/C in experiment [18] and in [21] were 169% and 107%, respectively.
Take `O=C(O)c1ncn2c(=O)n(CCCl)nnc12`: the T/C was determined as 106% in experiment [22]; 101% in experiment [24]; 107% in experiment [26]; 106% in experiment [7]; 103% in experiment [9]; 102% in [10]. For the same compound, the figures for the T/C in experiment [30], in experiment [32] and in [33] were 223%, 102% and 108%, respectively. Also, the Survivors in experiment [23], in [6], in [25], in experiment [27], in [8] and in experiment [28] was 0 in each case. Further, the Survivors in [29], in [31] and in experiment [15] was 0 in each case.
On to `CONC(=O)c1ncn2c(=O)n(CCCl)nnc12`, for which the T/C is 205% in experiment [34]; 117% in experiment [35]; 185% in experiment [7]; 103% in [10]; 116% in [36]; greater than 325% in [14]. The compound further registered a T/C in [40] of 179%. Moreover, the Survivors in experiment [27], in experiment [8], in [37], in experiment [38], in [39] and in experiment [15] was 0 in each case. In addition, the results for the Survivors in experiment [41] and in experiment [16] were 0 and 3, respectively.
